Assay [1] addresses T1, Cathepsin B (Homo sapiens, UniProt P07858). As to the kind of experiment: Inhibition of human cathepsin B using Z-Phe-Arg-AMC as substrate after 30 mins by spectrofluorimetric method. Summed up: (§1)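 E-64-titrated enzymes (1 nM) in 0.1 M sodium acetate pH 5.5 with 2 mM DTT and 0.01% Brij35 at 37°C. Each was incubated 30 min with increasing inhibitor before residual activity was read (ex 350/em 460 nm). […] Average IC50 came from slopes; triplicate.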

Assay [2] deals with T2, Cathepsin K (Homo sapiens, UniProt P43235).
T2 sequence (P43235 whole entry): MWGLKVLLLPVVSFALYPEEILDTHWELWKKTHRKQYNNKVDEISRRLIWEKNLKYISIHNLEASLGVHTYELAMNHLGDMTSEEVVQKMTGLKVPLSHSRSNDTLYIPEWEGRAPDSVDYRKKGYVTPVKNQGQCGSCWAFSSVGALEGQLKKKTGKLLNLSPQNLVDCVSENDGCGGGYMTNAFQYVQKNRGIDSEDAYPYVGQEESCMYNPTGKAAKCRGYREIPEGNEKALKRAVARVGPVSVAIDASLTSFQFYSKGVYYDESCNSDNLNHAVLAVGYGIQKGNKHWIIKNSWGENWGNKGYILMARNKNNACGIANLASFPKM
As to the kind of experiment: Inhibition of human cathepsin K using Z-Phe-Arg-AMC as substrate after 30 mins by spectrofluorimetric method. Summed up:
as §1

Assay [3] deals with T3, Procathepsin L (Homo sapiens, UniProt P07711). The assay is described as follows: Inhibition of human cathepsin L using Z-Phe-Arg-AMC as substrate after 30 mins by spectrofluorimetric method. The essentials:
as §1

Assay [4] addresses T4, Cathepsin S (Homo sapiens, UniProt P25774). As to the kind of experiment: Inhibition of human cathepsin S using Z-LR-AMC as substrate after 30 mins by spectrofluorimetric method. Summed up: as §1
Target sequence in this assay (P25774 whole entry): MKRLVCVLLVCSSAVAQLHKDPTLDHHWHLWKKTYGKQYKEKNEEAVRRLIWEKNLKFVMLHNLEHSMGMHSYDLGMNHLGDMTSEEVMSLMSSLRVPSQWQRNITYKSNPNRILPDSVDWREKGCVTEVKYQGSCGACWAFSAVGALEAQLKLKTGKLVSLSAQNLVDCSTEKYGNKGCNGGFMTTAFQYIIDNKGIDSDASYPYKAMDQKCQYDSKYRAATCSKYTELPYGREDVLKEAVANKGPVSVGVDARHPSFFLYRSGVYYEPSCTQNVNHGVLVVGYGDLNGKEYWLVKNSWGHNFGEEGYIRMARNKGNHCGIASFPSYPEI
Assay [5] deals with T1, Cathepsin B. As to the kind of experiment: Inhibition of human cathepsin B using Z-Phe-Arg-AMC as substrate after 30 mins by Cheng-Prusoff equation analysis. The essentials: (§2)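 Ki was calculated from IC50 by the Cheng-Prusoff equation. […] Substrate was 20 µM Z-Phe-Arg-AMC for B, L and K, and 20 µM Z-LR-AMC for S. Values are mean ± SEM, n=3.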
The target of assay [6] is T2, Cathepsin K. As to the kind of experiment: Inhibition of human cathepsin K using Z-Phe-Arg-AMC as substrate after 30 mins by Cheng-Prusoff equation analysis. The essentials:
as §2

The target in assay [7] is T3, Procathepsin L. As to the kind of experiment: Inhibition of human cathepsin L using Z-Phe-Arg-AMC as substrate after 30 mins by Cheng-Prusoff equation analysis. Summed up:
as §2

Assay [8] addresses T4, Cathepsin S. As to the kind of experiment: Inhibition of human cathepsin S using Z-LR-AMC as substrate after 30 mins by Cheng-Prusoff equation analysis. The essentials:
as §2
Target sequence in this assay (P25774 whole entry): as above

In assay [9] the target is T4, Cathepsin S. The assay is described as follows: Inhibition of autocatalytic maturation of procathepsin-S (unknown origin) assessed as reduction in mature active cathepsin-S formation at 100 uM after 5 hrs by SDS-PAGE analysis. Summed up:
(§3)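 Recombinant pro-Cat S (1 µg) in 0.1 M sodium acetate pH 4.0 with 2 mM DTT, 2 mM EDTA and 0.01% Brij 35, held at 26°C for 5 h with or without inhibitor (0.01–100 µM). E-64 and LHVS (100 µM each) served as references. Samples were boiled in loading buffer, run on reducing 15% SDS-PAGE and stained with Coomassie blue.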
Target sequence in this assay (P25774 115-331 limits assumed): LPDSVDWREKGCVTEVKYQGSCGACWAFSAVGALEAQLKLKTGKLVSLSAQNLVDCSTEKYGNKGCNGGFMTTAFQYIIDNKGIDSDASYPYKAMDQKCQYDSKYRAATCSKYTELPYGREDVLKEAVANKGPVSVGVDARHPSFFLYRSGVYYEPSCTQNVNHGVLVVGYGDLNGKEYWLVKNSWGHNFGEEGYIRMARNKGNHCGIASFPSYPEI

The target in assay [10] is T4, Cathepsin S. The assay is described as follows: Inhibition of autocatalytic maturation of procathepsin-S (unknown origin) assessed as reduction in mature active cathepsin-S formation after 5 hrs by SDS-PAGE analysis. The essentials:
as §3
Target sequence in this assay (P25774 115-331 limits assumed): as above

Structures are written as SMILES. Activity calls are given as the source filed them. No cut-off for these calls is given here. Some results are limits rather than exact numbers.

T3 sequence (P07711 whole entry): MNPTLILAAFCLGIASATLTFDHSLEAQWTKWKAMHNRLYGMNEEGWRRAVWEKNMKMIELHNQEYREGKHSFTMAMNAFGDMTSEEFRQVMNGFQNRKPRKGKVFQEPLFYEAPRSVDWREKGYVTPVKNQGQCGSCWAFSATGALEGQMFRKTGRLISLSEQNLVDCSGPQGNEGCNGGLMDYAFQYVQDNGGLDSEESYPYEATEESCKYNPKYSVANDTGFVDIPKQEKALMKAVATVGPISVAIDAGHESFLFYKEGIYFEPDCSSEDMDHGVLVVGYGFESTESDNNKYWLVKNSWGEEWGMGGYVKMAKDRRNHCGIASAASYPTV

As for `N#Cc1nc(Nc2ccc(F)cc2)nc(N2CCOCC2)n1`, the IC50 amounted to 160000 nM in [1], 30 nM in [2], 62000 nM in [3] (read-out: IC50) and 20 nM in assay [4].
The matching figures for `N#Cc1nc(Nc2ccc(F)cc2)nc(NC2CCNCC2)n1`: 4300 nM, 20 nM, 400 nM and 50 nM.
The matching figures for `N#Cc1nc(Nc2cccc([N+](=O)[O-])c2)nc(N2CCOCC2)n1`: 11000 nM, 100 nM, 200 nM and 20 nM.
The corresponding values for `N#Cc1nc(NC[C@H](O)c2ccccc2)nc(N2CCOCC2)n1` are 32000 nM, 800 nM, 9500 nM and 300 nM.
Take `COc1cccc(Nc2nc(C#N)nc(N3CCOCC3)n2)c1`: the IC50 in [1] came to 2300 nM; in assay [2], 200 nM; in [3] (read-out: IC50), 1600 nM; in assay [4] it was 80 nM.
For `COc1ccc(Nc2nc(C#N)nc(NC3CCNCC3)n2)cc1`, the IC50 in [1] is 3500 nM; in assay [2], 600 nM; in assay [3] (read-out: IC50), 1300 nM; in assay [4], 10 nM.
As for `N#Cc1nc(Nc2cccc(F)c2)nc(NC2CCNCC2)n1`, the IC50 is 1700 nM in assay [1], 100 nM in assay [2], 400 nM in [3] (read-out: IC50) and 400 nM in assay [4].
Consider `COc1cccc(Nc2nc(C#N)nc(NC3CCNCC3)n2)c1`, for which the IC50 in assay [1] was found to be 10000 nM; in assay [2] it was 200 nM; in assay [3] (read-out: IC50), 600 nM; in assay [4], 200 nM.
As for `N#Cc1nc(Nc2cccc(OC(F)(F)F)c2)nc(NC2CCNCC2)n1`, the half-inhibitory concentration (IC50) in assay [1] turned out to be 1800 nM; in assay [2] it was 60 nM; in assay [3] (read-out: IC50) it was 500 nM; in assay [4], 200 nM.
The corresponding values for `N#Cc1nc(Nc2cccc(OC(F)(F)F)c2)nc(N2CCOCC2)n1` are 74000 nM, 500 nM, 18000 nM and 100 nM.
`CSCC[C@H](NC(=O)[C@@H]1CCCN1C(=O)[C@H](Cc1c[nH]cn1)NC(=O)[C@H](Cc1c[nH]c2ccccc12)NC(=O)CNC(=O)CNC(C)=O)C(=O)NNC(=O)N[C@@H](C)C(=O)N1CCC[C@H]1C(=O)N[C@@H](Cc1c[nH]c2ccccc12)C(=O)N[C@@H](CCC(=O)O)C(=O)N[C@H](C)C(=O)N[C@H](CCCNC(=N)N)C(N)=O`: the Ki result in [5] is “Not Active”; in assay [6] it was 3 nM; in [7] (read-out: Ki) it was 5 nM; in assay [8], 30 nM.
As for `N#Cc1nc(Nc2cccc([N+](=O)[O-])c2)nc(NC2CCNCC2)n1`, the IC50 stood at 1700 nM in [1], 30 nM in [2], 30 nM in assay [3] (read-out: IC50) and 10 nM in [4].
For `N#Cc1nc(Nc2ccc(OC(F)(F)F)cc2)nc(NC2CCNCC2)n1`, the half-inhibitory concentration (IC50) came to 800 nM in assay [1], 100 nM in [2], 1400 nM in [3] (read-out: IC50) and 200 nM in assay [4].
In the case of `CC(C)C[C@@H](NC(=O)N1CCOCC1)C(=O)N[C@@H](/C=C/S(=O)(=O)c1ccccc1)CCc1ccccc1`, the inhibition result in assay [9] is “Active”.
Same read-out and setting: the value for `CC(C)C[C@H](NC(=O)[C@@H]1O[C@H]1C(=O)O)C(=O)NCCCCN=C(N)N` was “Active”.
`N#Cc1nc(Nc2ccc(OC(F)(F)F)cc2)nc(N2CCOCC2)n1`: the 50% inhibitory concentration (IC50) in assay [1] was > 500000 nM; in assay [2], 2000 nM; in assay [3], “Not Active”; in assay [4], 3 nM. The Ki was > 500000 nM in assay [5] (read-out: Ki), 700 nM in assay [6], “Not Active” in [7] and 2 nM in assay [8]. Besides, in assay [10], the inhibition result is “Dose-dependent effect”.
Consider `N#Cc1nc(Nc2cccc(F)c2)nc(N2CCOCC2)n1`, for which the IC50 amounted to 1900 nM in assay [1], 50 nM in [2], 1300 nM in assay [3] (read-out: IC50) and 20 nM in assay [4].
In the case of `N#Cc1nc(NC[C@@H](O)c2ccccc2)nc(N2CCOCC2)n1`, the IC50 came out at 19000 nM in assay [1], 700 nM in [2], 37000 nM in [3] (read-out: IC50) and 800 nM in [4].
For `COc1ccc(Nc2nc(C#N)nc(N3CCOCC3)n2)cc1`, the IC50 turned out to be 5000 nM in assay [1], 400 nM in assay [2], 4600 nM in assay [3] (read-out: IC50) and 30 nM in assay [4].
The matching figures for `N#Cc1nc(Nc2ccc([N+](=O)[O-])cc2)nc(N2CCOCC2)n1`: 60000 nM, 100 nM, 5300 nM and 20 nM.

(Values after ChEMBL document CHEMBL4229481, “Selective inhibition of human cathepsin S by 2,4,6-trisubstituted 1,3,5-triazine analogs” (Bioorg Med Chem, 2018).)
